Screening data deposited in PubChem by The Scripps Research Institute Molecular Screening Center.
SIAE primary – blocks human sialic acid acetylesterase; Q9HAT2; SIAE FP-Rh probe binding, fluorescence polarization; AID 1053197; 370,000 tested, 0.69% active; inhibition, % at 9.66 µM;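 active = inhibition above a cutoff: mean of compounds within the control limits plus 3 SD of those, cut at about 17% in these data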
HTRA1 inhibitor – inhibitors of human serine peptidase HTRA1; 340,000 tested, 0.5% active; inhibition, % at 5.96 µM; Q92743; recombinant HTRA1, FP-rhodamine activity-based probe, fluorescence polarization; AID 504803; in the data active = inhibition above about 36%
Target sequence (Q92743 whole entry, looked up): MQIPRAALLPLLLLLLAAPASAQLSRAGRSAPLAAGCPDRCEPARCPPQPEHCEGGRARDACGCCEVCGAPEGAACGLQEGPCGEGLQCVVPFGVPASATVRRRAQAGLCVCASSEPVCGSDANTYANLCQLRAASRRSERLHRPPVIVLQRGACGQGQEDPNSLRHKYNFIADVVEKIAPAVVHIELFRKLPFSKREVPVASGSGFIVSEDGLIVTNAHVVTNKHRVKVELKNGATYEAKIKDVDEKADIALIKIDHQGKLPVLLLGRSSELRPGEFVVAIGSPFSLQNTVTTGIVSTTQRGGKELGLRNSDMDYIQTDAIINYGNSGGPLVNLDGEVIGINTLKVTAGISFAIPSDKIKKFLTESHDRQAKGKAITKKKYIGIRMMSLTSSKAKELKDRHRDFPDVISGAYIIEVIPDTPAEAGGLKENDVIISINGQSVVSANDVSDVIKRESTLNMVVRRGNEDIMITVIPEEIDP
ABHD4 inh – inhibitors of mouse ABHD4. Q8VD66. 370,000 tested, 0.54% active. purified mABHD4, FP-Rh probe fluorescence polarization. inhibition, % at 8.92 µM;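 active = inhibition exceeding the mean over every tested compound plus 3 SD, cut at about 30% in these data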
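Test system: mABHD4 protein | Buffer or medium: HEPES pH 7.0 buffer, 150 mM NaCl, 0.01% Pluronic F-127 | Probe or stimulus: FP-Rh fluorescent activity-based probe, added after compound pre-incubation | Timing: Pre-incubation 45 min, probe exposure 60 min, at 25 °C | Technique: Fluorescence polarization, excitation 525 nm, emission 598 nm, BODIPY TMR filters | Repeats: Single well per compound (singlicate)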
DDE Tn6 FP inh – disrupts Tn6 cyclic peptide binding to fibrin D-Dimer-E complex. inhibition, % at 8.3 µM. P02675. 370,000 tested, 0.21% active. AID 720509. Fibrin DD(E) TRITC-Tn6 fluorescence polarization displacement;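 active = inhibition above a per-campaign cutoff: mean of compounds within control limits plus 3 SD, cut at about 15% in these data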
TCR-CD3 inh – inhibitors of human TCR-CD3 interaction. TAMRA-labeled TCR probe fluorescence, biochemical. 360,000 tested, 0.37% active. inhibition, % at 9.4 µM;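 also: recombinant mutant TCR 2C K166C tagged with TAMRA read by polarization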
DDE Tn7 FP inh – disrupts Tn7 cyclic peptide binding to fibrin D-Dimer-E complex; P02675; FP displacement of FITC-Tn7 peptide from fibrin DD(E); 0% = median of compound wells per plate; inhibition, % at 8.3 µM; 370,000 tested, 0.13% active;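 active = inhibition above the mean of compounds falling within the control limits plus 3 SD of them, cut at about 14% in these data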
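Assay system: Fibrin-DD(E) protein isolated from polymerized human fibrin clots; read-out basis: percent inhibition; medium: Tris/NaCl/CaCl2 buffer, pH 7.8; signal: FP measurement; incubation: 10 min plus 3 h, room temperature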
BSA TAMRA ctr – BSA probe counter-screen for TCR-CD3 inhibitors; TAMRA-labeled BSA probe fluorescence counterscreen; 1,200 tested, 10% active; shares compounds with TCR-CD3 inh; inhibition, % at 9.4 µM; in the data active = inhibition above about 23%
TCR-CD3 inh conf – TCR-CD3 interaction inhibition, confirmation; inhibition, % at 9.4 µM; TAMRA-labeled TCR probe fluorescence binding assay; shares compounds with TCR-CD3 inh; 1,200 tested, 48% active
Large screens that a line does not name were inactive (follow-up assays come after a bar, where shown). Compounds with a hit are over-represented: about 1.8% of the library has one in this group of screens. Rule as the data show it, unless noted: active = inhibition above about 19%; inactive = the rest.

O=C(NNC(=O)c1ccccc1OCc1ccc(F)cc1)c1ccccc1O	TCR-CD3 inh 24.9 | BSA TAMRA ctr inactive | TCR-CD3 inh conf 23.2
CC(=O)Nc1c(-c2ccc(C)cc2)nc2ncccn12	none (no result: HTRA1 inhibitor, TCR-CD3 inh)
O=C(Cn1nnc(-c2ccccc2)n1)N/N=C/c1cccc([N+](=O)[O-])c1O	TCR-CD3 inh 37.5 (no result: HTRA1 inhibitor) | BSA TAMRA ctr inactive | TCR-CD3 inh conf 49.8
O=S1(=O)CC2c3ccc(F)cc3CN2CN1Cc1ccccc1 (configuration not stated)	none (no result: HTRA1 inhibitor, TCR-CD3 inh)
CCCCc1cc(=O)oc2c(CN3CCN(C)CC3)c(O)ccc12	none
O=C(COC(=O)c1ccc(Cl)c([N+](=O)[O-])c1)Nc1ccccc1OC(F)F	none
CCN(C[C@H]1[C@@H](c2ccc(C3=CCCC3)cc2)[C@H](CO)N1Cc1ccccn1)S(=O)(=O)c1ccccc1[N+](=O)[O-]	none (no result: HTRA1 inhibitor, TCR-CD3 inh)
CCOc1ccccc1NC(=O)C(OC(=O)c1ccc(NC(=O)CC#N)cc1)c1ccccc1 (configuration not stated)	TCR-CD3 inh 20.3 | BSA TAMRA ctr inactive | TCR-CD3 inh conf inactive
CCC(=O)N(Cc1cc2c(C)ccc(C)c2[nH]c1=O)C1CCCCC1	TCR-CD3 inh 28.9 | BSA TAMRA ctr inactive | TCR-CD3 inh conf inactive
CCCn1c(=N)n(CC(=O)c2ccco2)c2ccccc21	none
CC(=O)Nc1ccc(NC(=O)CC(c2ccccc2)c2ccccc2)cc1	TCR-CD3 inh 113.9 | BSA TAMRA ctr 23.0 | TCR-CD3 inh conf inactive
O=[N+]([O-])c1ccc2c(c1Nc1ccccc1)=NC1(CCCCC1)N=2	none
CC(OC(=O)c1ccc(NC(=O)CC#N)cc1)C(=O)NC(c1ccccc1)c1ccccc1 (configuration not stated)	TCR-CD3 inh 29.5 | BSA TAMRA ctr inactive | TCR-CD3 inh conf inactive
Cc1ccc(C(=O)OCC(=O)Nc2ccc(C(N)=O)cc2)s1	TCR-CD3 inh active | BSA TAMRA ctr inactive | TCR-CD3 inh conf inactive
Cc1cc(/C=N/n2c(COc3ccccc3C)nc3ccccc3c2=O)c(O)c([N+](=O)[O-])c1	TCR-CD3 inh 20.6 | BSA TAMRA ctr inactive | TCR-CD3 inh conf 52.8
Cc1ccc(NC(=O)C(C)OC(=O)c2ccc(NC(=O)CC#N)cc2)cc1S(=O)(=O)N1CCOCC1 (configuration not stated)	TCR-CD3 inh 26.7 | BSA TAMRA ctr inactive | TCR-CD3 inh conf inactive
COc1ccc(OC)c(/C=N/NC(=O)c2cc3c(OC)cc(OC)cc3[nH]2)c1	none
Cc1c(C(=O)OCC(=O)Nc2cccc(S(N)(=O)=O)c2)oc2c1ccc1ccccc12	TCR-CD3 inh 25.0 | BSA TAMRA ctr inactive | TCR-CD3 inh conf inactive
CC(=O)c1cccc(NC(=O)CSc2ccc(-c3ccco3)nn2)c1	TCR-CD3 inh 25.6 | BSA TAMRA ctr inactive | TCR-CD3 inh conf inactive
O=C(COC(=O)c1ccc(O)cc1)Nc1ncc(Cl)cc1Cl	none
Cn1c(SCc2ccc(C(C)(C)C)cc2)nnc1-c1ccco1	none (no result: HTRA1 inhibitor, TCR-CD3 inh)
Cc1cc(C(=O)N/N=C/c2cc(Br)cc([N+](=O)[O-])c2O)c2ccccc2n1	ABHD4 inh 43.7, TCR-CD3 inh 40.7 | BSA TAMRA ctr inactive | TCR-CD3 inh conf 42.7
COC(=O)C1CCN(C(=O)CCn2nnc(-c3cccs3)n2)CC1	none (no result: HTRA1 inhibitor, TCR-CD3 inh)
Cc1cc(C(=O)N/N=C/c2cccc([N+](=O)[O-])c2O)n[nH]1	TCR-CD3 inh 29.3 | BSA TAMRA ctr inactive | TCR-CD3 inh conf inactive
O=C(c1cccc(Cl)c1)N1CCN(c2ccnc3cc(Cl)ccc23)CC1	none (no result: HTRA1 inhibitor, TCR-CD3 inh)
COC(=O)[C@]12C[C@H](CC(=O)NCCc3ccccc3OC)C(=O)N(CCC3=CCCCC3)C1=C[C@H](C1CCCC1)O[C@@H]2C	none (no result: HTRA1 inhibitor, TCR-CD3 inh)
